# pEC50, pIC50: −log10 of the molar value.
# Experiments:
# [1] = test system: U87, T98 and bEnd.3 cells; assay: PrestoBlue cell viability screen, cell line not given; assay type: cell-based; conditions: BEND3, 120 h
# How it was run: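 bEnd.3 cells, grown in DMEM with 10% FBS and 2 mM L-glutamine, seeded at 1 × 10^4 per well. After 48 h at 37 °C/5% CO2 the medium was replaced and 20× compound dilutions in DMEM added (3–30 μM 3-point or 0.03–30 μM semi-log 7-point). DMSO 0.1% v/v served as untreated control. After 5 d, PrestoBlue was added for 60–90 min (ex 540/em 590 nm). EC50 came from a four-parameter logistic fit, minimum constrained to zero, normalised to untreated cells.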
# [2] = test system: T98 cells; assay: PrestoBlue dose–response cell viability assay, 5 d; assay type: cell-based, human; conditions: T98 versus U87 and bEnd.3, 3-point screen
# [3] = target: LCK (Homo sapiens, UniProt P06239); assay: Z′-LYTE kinase inhibition; assay type: biochemical; conditions: 3-point dose–response (0.1, 1, 10 μM), ATP Km app
# How it was run: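 Z′-LYTE FRET assay: a peptide substrate tagged with a FRET pair, with protease cleavage distinguishing phospho from non-phospho peptide, read ratiometrically. Wild-type kinase was tested at 0.1, 1 and 10 μM in duplicate, with 1% DMSO and ATP at apparent Km. 100% inhibition was set without ATP; 0% used a synthetically phosphorylated substrate peptide. IC50 came from the dose-response curve.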
# [4] = test system: U87 cells; assay: PrestoBlue dose–response cell viability assay, 5 d; assay type: cell-based, human; conditions: U87, 3-point screen
# Sequence of LCK (P06239 whole entry): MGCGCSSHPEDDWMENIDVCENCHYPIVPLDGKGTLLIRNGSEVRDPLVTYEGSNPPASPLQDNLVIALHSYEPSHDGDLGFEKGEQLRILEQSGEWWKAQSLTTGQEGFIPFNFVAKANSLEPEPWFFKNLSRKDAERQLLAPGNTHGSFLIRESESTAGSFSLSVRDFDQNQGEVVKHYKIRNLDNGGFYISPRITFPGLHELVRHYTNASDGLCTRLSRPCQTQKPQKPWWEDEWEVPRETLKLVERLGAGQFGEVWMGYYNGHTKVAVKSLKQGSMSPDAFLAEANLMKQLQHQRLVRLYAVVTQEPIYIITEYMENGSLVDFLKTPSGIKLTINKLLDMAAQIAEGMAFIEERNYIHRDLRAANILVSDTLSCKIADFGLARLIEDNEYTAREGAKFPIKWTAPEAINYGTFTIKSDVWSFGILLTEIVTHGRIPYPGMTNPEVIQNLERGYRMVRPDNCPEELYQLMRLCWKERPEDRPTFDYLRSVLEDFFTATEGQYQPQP
SMILES,antiproliferative selectivity profile [2],also measured
CC1CCN(CC#Cc2nn(CC3CCCC3)c3ncnc(N)c23)CC1 [A3],,pEC50 [1]: > 4.52
CNc1ncc2c(C#CCN3CCC(NC(C)=O)CC3)nn(CC3CCCC3)c2n1 [B16],selective antiproliferative profile against the T98 cell line,
CNc1ncc2c(C#CCN3CCCCCC3)nn(CC3CCCC3)c2n1 [B21],selective antiproliferative profile against the T98 cell line,
CCOC(=O)C1CCN(CC#Cc2nn(CC3CCCC3)c3nc(NC)ncc23)CC1 [B22],selective antiproliferative profile against the T98 cell line,
CCOC(=O)N1CCN(CC#Cc2nn(CC3CCCC3)c3nc(NC)ncc23)CC1 [B23],selective antiproliferative profile against the T98 cell line,
"CN(C)C1CCN(CC#Cc2nn(C3CCCC3)c3nc(NCc4ccccc4)ncc23)C1 (stereo not shown) [B58, N-Benzyl-1-cyclopentyl-3-(3-(3-(dimethylamino)pyrrolidine-1-yl)prop-1-yn-1-yl)-1H-pyrazolo[3,4-d]pyrimidin-6-amine]",,pIC50 [3]: 5.64
"Cn1nnc2c(C(N)=O)ncn2c1=O [TMZ, temozolomide]",,antiproliferative activity [4]: some level of antiproliferative activity

# From paper PMC10718585 (RSC Medicinal Chemistry, 2023)
